One compound from ChEMBL document CHEMBL2177085 (J Med Chem, 2012) can be followed below.

For assay [1], the target named is Angiopoietin-1 receptor (Homo sapiens) (UniProt Q02763). Kind of assay: Inhibition of TIE2 assessed as enzyme residual activity at 10 uM relative to untreated control. In a few lines: (§1)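 Residual kinase activity at 10 μM compound, determined by a commercial kinase profiling service (Millipore) across 15 kinases of different classes. Each compound tested in duplicate.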

For assay [2], the target named is Hepatocyte growth factor receptor (Homo sapiens) (UniProt P08581). Kind of assay: Inhibition of MET assessed as enzyme residual activity at 10 uM relative to untreated control. In a few lines: as §1
For assay [3], the target named is Vascular endothelial growth factor receptor 2 (Homo sapiens, UniProt P35968). Kind of assay: Inhibition of VEGFR2 assessed as enzyme residual activity at 10 uM relative to untreated control. The method, boiled down: as §1
The target in assay [4] is Glycogen synthase kinase-3 beta (Homo sapiens, UniProt P49841). In words: Inhibition of GSK3beta assessed as enzyme residual activity at 10 uM relative to untreated control. In a few lines:
as §1

Assay [5] addresses Receptor-type tyrosine-protein kinase FLT3 (Homo sapiens) (UniProt P36888). In words: Inhibition of FLT3 assessed as enzyme residual activity at 10 uM relative to untreated control. The method, boiled down:
as §1

The target of assay [6] is CDK6/cyclin D3 (Homo sapiens) (UniProt P30281+Q00534). Kind of assay: Inhibition of CDK6/cyclinD3 assessed as enzyme residual activity at 10 uM relative to untreated control. In kind it is protein-complex assay. In a few lines: as §1
For assay [7], the target named is Cyclin-dependent kinase 2/cyclin A (Homo sapiens) (UniProt P24941+P20248+P78396). In words: Inhibition of CDK2/cyclinA assessed as enzyme residual activity at 10 uM relative to untreated control. In kind it is protein-complex assay. In a few lines:
as §1

Assay [8] is described as follows: Inhibition of angiogenesis in chick embryo model assessed as reduction in vessel growth at 26 nM incubated for 24 hrs. Format: functional, Gallus gallus. In a few lines:
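White leghorn eggs incubated at 37.5 °C, 62% humidity. At 70 h, albumen removed and shell windowed. From 75 h, 15 agarose pellets (from a 26 mM DMSO stock in 2% agarose; final concentration 26 nM) placed on the area vasculosa.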

For assay [9], the system named is MKN-45. In words: Induction of apoptosis in human MKN45 assessed as accumulation at subG1 phase at 15 uM incubated for 7 days by flow cytometry (reference value: 10.9 +/- 3.2%). In kind it is functional. (In general: Flow cytometry measures light scatter and fluorescence of single cells or particles in a stream.)
Another assay relates to MOLM-14. Kind of assay: Cytotoxic activity against human MOLM14 cells assessed as cell viability at 50 uM incubated for 3 days by MTT assay. Format: functional. To be noted: MOLM-14, 72 h, read-out: Activity. The method, boiled down:
(§2)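 MTT viability: exponentially growing cells, 10 000 viable cells/well in RPMI plated overnight, then exposed to test compounds for 3 days (HT-29, Molm-14) or 5 days (Mkn-45) at 37 °C, 5% CO2. MTT added for 4 h, then SDS/HCl solubilization overnight and absorbance read at 562 nm. Viability is expressed relative to untreated cells (100%). Triplicate.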
Background: Tetrazolium assays rely on reduction of a dye to a coloured formazan, in cell work by metabolically active cells.

For assay [10], the system named is MKN-45. Kind of assay: Cytotoxic activity against human MKN45 cells assessed as cell viability at 50 uM incubated for 5 days by MTT assay. Format: functional. To be noted: MKN-45, 120 h, read-out: Activity. The method, boiled down: as §2
In assay [11] the test system is MKN-45. Kind of assay: Cytotoxic activity against human MKN45 cells assessed as cell viability at 10 uM incubated for 5 days by MTT assay. Format: functional. To be noted: MKN-45, 120 h, read-out: Activity. In a few lines:
as §2

Glycogen synthase kinase-3 beta, sequence (P49841 whole entry, looked up): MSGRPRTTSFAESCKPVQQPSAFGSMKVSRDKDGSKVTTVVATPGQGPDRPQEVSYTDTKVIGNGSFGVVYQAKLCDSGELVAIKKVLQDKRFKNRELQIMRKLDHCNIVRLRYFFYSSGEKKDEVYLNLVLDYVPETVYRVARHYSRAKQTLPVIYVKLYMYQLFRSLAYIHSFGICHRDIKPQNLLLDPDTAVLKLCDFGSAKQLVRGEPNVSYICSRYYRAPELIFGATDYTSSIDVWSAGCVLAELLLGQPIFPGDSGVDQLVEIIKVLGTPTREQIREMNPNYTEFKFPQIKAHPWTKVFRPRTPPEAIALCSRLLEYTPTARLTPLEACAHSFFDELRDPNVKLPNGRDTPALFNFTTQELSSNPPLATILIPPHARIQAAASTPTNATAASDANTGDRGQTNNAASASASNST
Angiopoietin-1 receptor (Homo sapiens), sequence (Q02763 whole entry): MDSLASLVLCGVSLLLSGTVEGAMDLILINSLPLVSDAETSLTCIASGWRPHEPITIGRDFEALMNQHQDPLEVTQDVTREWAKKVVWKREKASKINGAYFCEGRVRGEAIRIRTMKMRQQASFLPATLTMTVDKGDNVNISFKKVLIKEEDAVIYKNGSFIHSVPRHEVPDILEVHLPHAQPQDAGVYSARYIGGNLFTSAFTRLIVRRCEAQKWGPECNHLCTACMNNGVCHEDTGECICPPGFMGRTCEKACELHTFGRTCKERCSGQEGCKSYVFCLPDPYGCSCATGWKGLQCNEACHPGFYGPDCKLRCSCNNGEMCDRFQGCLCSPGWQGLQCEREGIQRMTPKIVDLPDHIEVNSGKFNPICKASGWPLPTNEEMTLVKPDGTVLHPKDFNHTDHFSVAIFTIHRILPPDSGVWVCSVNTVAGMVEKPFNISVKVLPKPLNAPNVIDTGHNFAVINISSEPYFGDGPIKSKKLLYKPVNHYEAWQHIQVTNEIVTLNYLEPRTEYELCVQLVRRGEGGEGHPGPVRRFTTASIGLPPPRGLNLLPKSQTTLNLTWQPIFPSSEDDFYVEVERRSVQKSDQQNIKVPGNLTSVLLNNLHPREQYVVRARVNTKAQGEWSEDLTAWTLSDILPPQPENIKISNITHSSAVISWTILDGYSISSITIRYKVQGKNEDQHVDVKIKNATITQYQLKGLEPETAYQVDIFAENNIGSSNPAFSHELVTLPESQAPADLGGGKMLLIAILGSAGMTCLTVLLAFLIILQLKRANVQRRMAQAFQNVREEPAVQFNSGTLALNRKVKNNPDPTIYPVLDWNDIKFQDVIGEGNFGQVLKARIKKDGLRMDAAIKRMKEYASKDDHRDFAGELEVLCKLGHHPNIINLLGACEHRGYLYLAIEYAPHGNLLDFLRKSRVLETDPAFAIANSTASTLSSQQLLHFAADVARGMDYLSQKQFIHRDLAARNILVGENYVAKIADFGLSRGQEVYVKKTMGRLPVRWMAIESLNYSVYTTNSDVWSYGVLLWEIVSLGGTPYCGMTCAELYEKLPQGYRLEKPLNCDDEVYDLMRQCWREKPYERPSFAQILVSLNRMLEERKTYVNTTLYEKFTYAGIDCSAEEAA
Hepatocyte growth factor receptor (Homo sapiens), sequence (P08581 whole entry): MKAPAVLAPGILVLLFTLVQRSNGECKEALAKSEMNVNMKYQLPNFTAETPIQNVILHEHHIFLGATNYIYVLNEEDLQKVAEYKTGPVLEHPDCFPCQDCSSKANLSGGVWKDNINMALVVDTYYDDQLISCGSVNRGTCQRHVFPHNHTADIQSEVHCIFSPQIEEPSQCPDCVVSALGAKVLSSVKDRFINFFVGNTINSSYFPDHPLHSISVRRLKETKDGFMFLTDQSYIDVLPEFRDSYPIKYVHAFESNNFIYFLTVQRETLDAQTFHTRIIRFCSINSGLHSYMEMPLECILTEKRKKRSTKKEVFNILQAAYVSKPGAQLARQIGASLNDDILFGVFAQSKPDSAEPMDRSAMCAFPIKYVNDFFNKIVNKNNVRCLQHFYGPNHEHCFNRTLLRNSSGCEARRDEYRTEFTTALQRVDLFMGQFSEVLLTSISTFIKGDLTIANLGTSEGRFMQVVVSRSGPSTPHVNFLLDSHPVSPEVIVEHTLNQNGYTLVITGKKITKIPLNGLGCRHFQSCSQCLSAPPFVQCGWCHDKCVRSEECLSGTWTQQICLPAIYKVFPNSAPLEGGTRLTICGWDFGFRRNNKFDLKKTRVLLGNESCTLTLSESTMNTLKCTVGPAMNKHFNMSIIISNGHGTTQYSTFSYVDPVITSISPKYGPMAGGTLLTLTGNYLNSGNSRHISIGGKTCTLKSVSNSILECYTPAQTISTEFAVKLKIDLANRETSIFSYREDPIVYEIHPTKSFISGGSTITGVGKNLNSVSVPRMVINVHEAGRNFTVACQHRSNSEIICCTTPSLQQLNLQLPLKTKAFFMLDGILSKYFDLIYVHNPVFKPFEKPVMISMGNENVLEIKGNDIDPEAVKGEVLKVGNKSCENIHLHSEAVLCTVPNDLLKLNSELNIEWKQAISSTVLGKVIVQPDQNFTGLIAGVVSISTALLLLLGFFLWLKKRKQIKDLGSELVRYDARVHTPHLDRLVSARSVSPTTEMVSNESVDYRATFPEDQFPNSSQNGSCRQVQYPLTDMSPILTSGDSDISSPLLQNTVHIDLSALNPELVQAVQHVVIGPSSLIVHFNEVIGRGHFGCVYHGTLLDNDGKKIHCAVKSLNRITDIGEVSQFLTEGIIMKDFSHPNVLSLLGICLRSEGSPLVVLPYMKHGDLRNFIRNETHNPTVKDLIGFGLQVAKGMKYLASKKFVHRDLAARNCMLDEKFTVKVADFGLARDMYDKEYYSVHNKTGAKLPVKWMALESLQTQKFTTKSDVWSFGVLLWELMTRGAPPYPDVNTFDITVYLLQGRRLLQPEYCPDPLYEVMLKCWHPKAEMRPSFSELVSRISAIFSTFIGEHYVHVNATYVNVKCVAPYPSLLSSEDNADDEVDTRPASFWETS
Vascular endothelial growth factor receptor 2, sequence (P35968 whole entry): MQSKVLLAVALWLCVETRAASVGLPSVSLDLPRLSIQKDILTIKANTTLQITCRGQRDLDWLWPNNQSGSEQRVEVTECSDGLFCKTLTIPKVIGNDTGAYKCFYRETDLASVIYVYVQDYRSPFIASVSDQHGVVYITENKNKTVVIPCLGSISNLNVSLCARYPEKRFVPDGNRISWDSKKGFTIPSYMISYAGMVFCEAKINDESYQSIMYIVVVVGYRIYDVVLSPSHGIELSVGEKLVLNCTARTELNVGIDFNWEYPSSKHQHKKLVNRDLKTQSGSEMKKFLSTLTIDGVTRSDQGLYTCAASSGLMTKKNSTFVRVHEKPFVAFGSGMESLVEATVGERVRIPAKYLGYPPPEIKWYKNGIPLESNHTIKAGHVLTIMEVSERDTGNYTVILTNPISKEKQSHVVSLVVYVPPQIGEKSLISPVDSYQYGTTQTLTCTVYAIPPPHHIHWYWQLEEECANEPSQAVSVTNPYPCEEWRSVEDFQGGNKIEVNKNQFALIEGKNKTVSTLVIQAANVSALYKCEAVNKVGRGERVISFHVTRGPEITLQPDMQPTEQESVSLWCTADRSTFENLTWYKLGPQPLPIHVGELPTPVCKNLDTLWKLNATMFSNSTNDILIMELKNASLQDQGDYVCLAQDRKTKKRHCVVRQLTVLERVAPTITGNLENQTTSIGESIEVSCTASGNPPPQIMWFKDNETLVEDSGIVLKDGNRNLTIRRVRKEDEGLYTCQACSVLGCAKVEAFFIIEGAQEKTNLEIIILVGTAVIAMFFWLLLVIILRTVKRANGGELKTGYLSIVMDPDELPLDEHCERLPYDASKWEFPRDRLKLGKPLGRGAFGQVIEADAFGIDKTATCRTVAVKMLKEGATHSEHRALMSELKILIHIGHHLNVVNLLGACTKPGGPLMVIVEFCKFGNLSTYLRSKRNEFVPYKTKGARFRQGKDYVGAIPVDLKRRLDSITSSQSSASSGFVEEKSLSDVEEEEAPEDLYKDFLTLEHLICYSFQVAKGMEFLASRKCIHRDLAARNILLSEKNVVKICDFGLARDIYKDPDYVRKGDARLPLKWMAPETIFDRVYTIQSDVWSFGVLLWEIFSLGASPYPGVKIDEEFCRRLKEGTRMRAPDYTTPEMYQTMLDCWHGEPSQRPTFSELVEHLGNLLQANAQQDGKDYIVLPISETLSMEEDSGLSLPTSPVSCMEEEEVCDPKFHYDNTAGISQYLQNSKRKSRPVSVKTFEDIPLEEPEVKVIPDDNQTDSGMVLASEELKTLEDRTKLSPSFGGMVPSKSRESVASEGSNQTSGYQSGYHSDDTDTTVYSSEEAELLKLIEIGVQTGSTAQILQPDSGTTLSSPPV

As for `COc1cc(C2=C(c3c[nH]c4cnccc34)C(=O)NC2=O)cc(OC)c1OC`, the Activity amounted to 116% in assay [1]; 83% in [2]; 1% in [3]; 2% in assay [4]; 0% in [5]; 103% in assay [6]. Besides, the Activity in assay [7] is 88%; in the assay with MKN-45 [9], 22.9%. Further, the “inhibition (INH)” value in [8] is given as 32%. In addition, the results for the viability at 50 µM with MOLM-14 and in the assay with MKN-45 [10] were 2.4% and 68.6%, respectively. The viability at 10 µM in the assay on MKN-45 [11] was 108%.
